Assay outcomes as filed in PubChem.
The list is not random: actives were taken first. Their share in the collection is about 0.89%.
PG9 Ab binder = binders of HIV-1 gp120 antibody PG9, primary screen, biochemical, TR-FRET; AID 624416, 2012; HIV-1 gp120 / PG9 antibody interaction; TR-FRET gp120-PG9 antibody binding; inhibition, % at 6.7 µM; 360,000 tested, 0.43% active; in the data active = inhibition above about 8.5%
hiPSC survival = enhancers of single-cell hiPSC survival, primary screen, ATPlite luminescence. 100% = ROCK inhibitor wells, 0% = DMSO. survival enhancement, % at 20 µM. 360,000 tested, 0.044% active. AID 602274, 2012; in the data active = survival enhancement above about 18%;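 note: cells exposed to compounds for 16 hours before the ATP read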
Arr AP2 block = inhibitors of beta-arrestin/AP2 binding, primary screen, biochemical, GPCR trafficking, flow cytometry; FITC-arrestin peptide / GST-AP2 beads; AP2 beta2 appendage carries R879A mutation; inhibition, % at 10 µM; 340,000 tested, 0.31% active;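 active = inhibition above a set limit, near 3 SD of compounds lacking own fluorescence, cut at about 54% in these data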;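 note: plate controls were DMSO wells for no effect and 5 µM unlabelled arrestin peptide for full effect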
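System: GST-AP2 R879A glutathione beads; medium: PBS, Tween 20 0.05%, BSA 0.1%; reagent: fluorescein-tagged arrestin peptide at 50 nM final; schedule: pre-incubation 12 min, peptide binding 1 h, room temperature; detection: flow cytometry, FL1 (488/535 nm); read-out: inhibition as reduced fluorescein signal on beads, percent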
ABCB6 inh MLPCN = ABCB6 transporter inhibitors, primary screen, K562-ABCB6 cells, flow cytometry, MLPCN library | ATP-binding cassette sub-family B member 6 (Homo sapiens), Q9NP58 | K562-ABCB6 porphyrin accumulation, 1 h; active compounds read low | fluorescence ratio to DMSO, % at 10 µM | 360,000 tested, 0.19% active | AID 602162, 2011;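 active = fluorescence ratio to DMSO below 75%, the collection mean minus 3 SD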;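 note: signal is porphyrin accumulated inside mitochondria; 100% equals median channel fluorescence of DMSO control wells; lower ratio means ABCB6 inhibition with less porphyrin fluorescence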
Target sequence (Q9NP58 whole entry, looked up): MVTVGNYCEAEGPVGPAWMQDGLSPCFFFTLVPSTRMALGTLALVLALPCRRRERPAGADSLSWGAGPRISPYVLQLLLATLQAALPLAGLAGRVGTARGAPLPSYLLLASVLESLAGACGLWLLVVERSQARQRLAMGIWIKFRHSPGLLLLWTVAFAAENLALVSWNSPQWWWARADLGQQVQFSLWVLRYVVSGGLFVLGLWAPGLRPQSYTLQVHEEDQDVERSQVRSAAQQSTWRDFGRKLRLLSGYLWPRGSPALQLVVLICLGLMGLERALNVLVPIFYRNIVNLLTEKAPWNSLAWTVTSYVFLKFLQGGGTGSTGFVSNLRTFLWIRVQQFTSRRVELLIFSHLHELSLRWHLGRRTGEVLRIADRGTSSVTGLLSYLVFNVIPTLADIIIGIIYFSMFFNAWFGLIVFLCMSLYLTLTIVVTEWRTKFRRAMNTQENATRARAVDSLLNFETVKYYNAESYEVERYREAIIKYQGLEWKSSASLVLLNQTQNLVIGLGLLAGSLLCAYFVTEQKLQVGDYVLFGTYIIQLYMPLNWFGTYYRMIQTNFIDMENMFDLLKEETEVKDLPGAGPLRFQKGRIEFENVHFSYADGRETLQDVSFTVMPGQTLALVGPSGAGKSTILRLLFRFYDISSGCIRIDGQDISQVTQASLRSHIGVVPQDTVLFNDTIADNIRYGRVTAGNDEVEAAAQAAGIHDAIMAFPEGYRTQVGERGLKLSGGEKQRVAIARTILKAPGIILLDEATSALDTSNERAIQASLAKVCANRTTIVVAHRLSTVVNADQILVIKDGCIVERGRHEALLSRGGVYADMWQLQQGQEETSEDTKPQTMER
Arr-AP2 CP1 = inhibitors of arrestin peptide binding to AP2, confirmation, biochemical, cherry pick 1, flow cytometry beads; shares compounds with Arr AP2 block; GST-AP2 beads, FITC arrestin peptide binding; GST-fused beta2-adaptin appendage, R879A mutant; inhibition, % at 10 µM; 1,300 tested, 2% active;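 active = inhibition above a set limit, roughly 3 SD of non-fluorescent compound noise, cut at about 38% in these data; inactive = inhibition at or below that limit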;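 note: loss of bead fluorescence from 50 nM FITC arrestin peptide bound to appendage; 0% = negative control wells and 100% = excess unlabelled arrestin peptide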
GST GSH counter = GST-fluorescein capture on glutathione beads, confirmation, artefact control for arrestin-AP2 inhibitor project, biochemical, cherry pick 1, flow cytometry; shares compounds with Arr AP2 block; GST-fluorescein binding to GSH beads, fluorescence, counter-screen; inhibition, % at 10 µM; 1,300 tested, 2% active; AID 588338, 2011;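 active = inhibition above 50%, about 3 SD of the inhibition seen with non-fluorescent compounds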;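 note: fluorescein maleimide labelled GST captured on 4 micron glutathione beads; higher means more loss of bead fluorescence from quenching or blocked binding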
Numbers without * were called inactive.

What do the screens show for `O=c1[nH]n(Cc2ccccc2)c2ccccc12`?
PG9 Ab binder: 0.6; hiPSC survival: 0.0; Arr AP2 block: 59.4*; ABCB6 inh MLPCN: 102.0; Arr-AP2 CP1: 0.6; GST GSH counter: -1.1

How did CCCN1CCCCC(NC(C)=O)C1=O (stereo not given) do in these assays?
PG9 Ab binder: -1.9

What do the screens show for `COc1cc(C)ccc1OCC(=O)Nc1ccc2c(c1)OCO2`?
PG9 Ab binder: -1.8; hiPSC survival: -0.1; Arr AP2 block: -5.7; ABCB6 inh MLPCN: 91.0; Arr-AP2 CP1: 3.3; GST GSH counter: -4.7

How did COc1ccc(NS(=O)(=O)c2ccc(Br)cc2)cn1 do in these assays?
PG9 Ab binder: 0.8; hiPSC survival: -0.4; Arr AP2 block: 56.5*; ABCB6 inh MLPCN: 101.0; Arr-AP2 CP1: -2.2; GST GSH counter: -4.0

How did CCOC(=O)N1CCN(S(=O)(=O)c2ccc(Cl)cc2)CC1 do in these assays?
PG9 Ab binder: -4.2; hiPSC survival: -0.6; Arr AP2 block: 65.6*; ABCB6 inh MLPCN: 102.0; Arr-AP2 CP1: -5.2; GST GSH counter: -5.6

Results for COc1cccc(C2NC(=S)NC(C)=C2C(C)=O)c1 (stereo not given) ?
PG9 Ab binder: -1.3

Results for COC(=O)c1cc2c(c3c4cc(OC)ccc4n(S(=O)(=O)c4cccc(C)c4)c13)C(=O)N(Cc1ccc(C(F)(F)F)cc1)C2 ?
PG9 Ab binder: 1.3

What do the screens show for `CCC(C)N(C(=O)COC(=O)c1ccccc1SCC(=O)N1CCCC1)C1CCS(=O)(=O)C1` (stereo not given)?
PG9 Ab binder: -0.4; hiPSC survival: 0.4; Arr AP2 block: 54.4*; ABCB6 inh MLPCN: 90.0; Arr-AP2 CP1: 7.8; GST GSH counter: -1.7

What do the screens show for `Cn1c(N)c(C(=O)COC(=O)c2ccccn2)c(=O)n(C)c1=O`?
PG9 Ab binder: -1.8; hiPSC survival: 0.0; Arr AP2 block: -3.9; ABCB6 inh MLPCN: 100.0; Arr-AP2 CP1: 12.6; GST GSH counter: -3.3

Results for Cc1cc(S(=O)(=O)NC(C)C)ccc1OCC(=O)Nc1ccc2c(c1)OCCO2 ?
PG9 Ab binder: -1.1; hiPSC survival: 3.9; Arr AP2 block: 63.1*; ABCB6 inh MLPCN: 98.0; Arr-AP2 CP1: 22.5; GST GSH counter: -6.7

What do the screens show for `COc1cccc(NC(=O)C2CSC3(C)CCC(=O)N23)c1` (stereo not given)?
PG9 Ab binder: -0.8; hiPSC survival: 0.2; Arr AP2 block: -3.6; ABCB6 inh MLPCN: 94.0

What do the screens show for `COC(=O)[C@]12C[C@H](CC(=O)NCc3ccc(OC)c(OC)c3)C(=O)N(Cc3ccccc3)C1=C[C@H](C(C)(C)C)O[C@@H]2C`?
PG9 Ab binder: -0.5

How did CC(OC(=O)C1CSC2(C)CCC(=O)N12)C(=O)Nc1cccc(C#N)c1 (stereo not given) do in these assays?
PG9 Ab binder: 1.5; hiPSC survival: 0.0; Arr AP2 block: 1.2; ABCB6 inh MLPCN: 92.0; Arr-AP2 CP1: 1.0; GST GSH counter: -4.9

What do the screens show for `COc1cccc(NC(=O)c2cc(-c3ccc(C)o3)nc3ccccc23)c1`?
PG9 Ab binder: 0.0; hiPSC survival: 0.1; Arr AP2 block: 54.4*; ABCB6 inh MLPCN: 94.0; Arr-AP2 CP1: -5.7; GST GSH counter: 8.7

How did CCOC(=O)N1CCN(C(=O)C[C@H]2C[C@@]3(C(=O)OC)C(=C[C@H](COCc4ccccc4)O[C@@H]3C)N(Cc3ccc4c(c3)OCO4)C2=O)CC1 do in these assays?
PG9 Ab binder: -0.1

How did CC1CCCC(C)N1C(=O)COC(=O)CSc1ccc([N+](=O)[O-])cc1 (stereo not given) do in these assays?
PG9 Ab binder: -2.0; hiPSC survival: 0.2; Arr AP2 block: 75.4*; ABCB6 inh MLPCN: 95.0; Arr-AP2 CP1: -6.0; GST GSH counter: -5.4
